OX1R antag-1: OX1R (human) antagonism | AID 485270 | OX1R-expressing cells, FRET antagonist read-out | 330,000 compounds, 1.8% hits | inhibition, % at 6.6 µM; in the data active means inhibition mostly above about 38%, no sharp cut-off; inactive means mostly below about 40%;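 further: 0% = agonist challenge alone and 100% = reference antagonist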
Target sequence (O43613 whole entry, looked up): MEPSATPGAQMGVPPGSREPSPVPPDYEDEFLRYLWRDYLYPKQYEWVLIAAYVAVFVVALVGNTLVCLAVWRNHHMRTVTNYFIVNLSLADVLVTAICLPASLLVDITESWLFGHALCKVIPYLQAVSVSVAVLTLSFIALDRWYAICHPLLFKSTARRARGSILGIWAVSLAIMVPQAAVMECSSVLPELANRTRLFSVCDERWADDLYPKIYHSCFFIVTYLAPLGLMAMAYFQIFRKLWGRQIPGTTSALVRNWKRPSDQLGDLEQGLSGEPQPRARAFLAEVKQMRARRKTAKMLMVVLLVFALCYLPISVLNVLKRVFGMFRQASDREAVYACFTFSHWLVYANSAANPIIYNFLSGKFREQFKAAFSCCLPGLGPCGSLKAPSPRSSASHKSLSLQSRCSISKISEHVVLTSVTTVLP
OX1R antag-2: antagonists of human orexin 1 receptor | O43613 | inhibition, % at 5 µM | AID 434989 | 330,000 compounds, 0.43% hits | CHO/OX1R cells, Fluo-8 calcium fluorescence, orexin A;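 active means inhibition above its plate's threshold, mean inhibition of all tested compounds on the plate plus 3 SD, cut at about 37% in these data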;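 further: 0% = orexin A challenge wells and 100% = SB-334867-A antagonist wells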
CHO parental Ca: counter-screen: ATP calcium response change in parental CHO cells | parental CHO-K1, ATP-induced calcium, Fluo-8 fluorescence | 330,000 compounds, 0.63% hits | inhibition, % at 5.6 µM | AID 463079;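 active means inhibition above that plate's mean sample inhibition plus 3 SD, cut at about 26% in these data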;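 further: 0% = ATP-challenged DMSO wells and 100% = DMSO wells without ATP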
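Material: parental CHO cells / Compound: single nominal dose of 5.6 µM per compound / Signal: Fluo-8 fluorescence / Replicates: singlicate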
GalR3 antagonist: human GalR3 antagonism | O60755 | 360,000 compounds, 0.44% hits | AID 651719 | HEK293 GalR3-CNG cAMP membrane potential fluorescence; galR3 body fused to GalR1 C-terminus | inhibition, % at 3 µM;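 active means inhibition above the screen-wide average plus 3 SD, cut at about 13% in these data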;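 further: forskolin and galanin both at EC90 stimulate the cells; cAMP rise reported by CNG channel membrane potential dye signal; 0% = forskolin plus galanin with DMSO and 100% = forskolin alone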
GPR7 antag: blocks human GPR7 receptor signaling; AID 1861; 290,000 compounds, 1.1% hits; inhibition, % at 4.4 µM; GPR7-expressing cells, fluorescence antagonist assay; in the data active means inhibition above about 16%, passing the limit was not always enough;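 further: cells stimulated with the agonist NPW; 0% = agonist with vehicle and 100% = vehicle without agonist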
OX1R HTRF confirm: confirmation of human orexin 1 receptor antagonists, HTRF format. shares compounds with OX1R antag-1. OX1R-expressing cells, HTRF antagonist assay. inhibition, % at 6.6 µM. 1,800 compounds, 49% hits; in the data active means inhibition above about 55%;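 further: CHO cells expressing OX1R stimulated with orexin A at about EC80; 0% = agonist challenge alone and 100% = reference antagonist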
CHO-K1 HTRF cnt: signal in parental CHO-K1 cells, OX1R antagonist counter-screen; shares compounds with OX1R antag-1; HTRF counterscreen; inhibition, % at 6.6 µM; 1,800 compounds, 48% hits; AID 493232; in the data active means inhibition above about 17%;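 further: 0% = agonist challenge with vehicle and 100% = vehicle alone without agonist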
Numbers without * were called inactive. Rows were chosen to be rich in hits. Some 3.1% of all compounds tested hit in one or more screens of this group.

For CCN1CCN(CCC2Oc3cc([N+](=O)[O-])ccc3NC2=O)CC1 (stereo not drawn) the results were OX1R antag-1 78*, OX1R antag-2 -10, CHO parental Ca 2, GalR3 antagonist -3, GPR7 antag 3, OX1R HTRF confirm 44 and CHO-K1 HTRF cnt 25*.
Cc1ccccc1S(=O)(=O)N1C[C@H]2CON(C)[C@H]2C[C@H]1c1cccc(Oc2ccccc2)c1 was read as GalR3 antagonist -7.
For N#Cc1ncc(-c2ccc3c(c2)OCCOCCOCCOCCO3)nc1C#N the results were OX1R antag-1 117*, OX1R antag-2 -5, CHO parental Ca -8, GalR3 antagonist 0, GPR7 antag -1, OX1R HTRF confirm 55* and CHO-K1 HTRF cnt 54*.
`O=C(Nc1ccccc1C(=O)NC(Cc1c[nH]c2ccccc12)C(=O)O)c1ccco1` (stereo not drawn) gave OX1R antag-1 65, OX1R antag-2 8, CHO parental Ca -15, GalR3 antagonist 3 and GPR7 antag -1.
`CCNc1c(C(=O)O)ccc2c1C(=O)c1ccccc1C2=O` gave OX1R antag-1 97*, OX1R antag-2 -4, CHO parental Ca -9, GalR3 antagonist -3, GPR7 antag -2, OX1R HTRF confirm 36 and CHO-K1 HTRF cnt 18*.
For O=C(Cn1c(C(=O)N2CCc3ccccc3C2)cc2sccc21)c1ccccc1 the results were OX1R antag-1 11, OX1R antag-2 -25, CHO parental Ca -19 and GPR7 antag -2.
For O=C(Nc1nc2nc(-c3ccccc3)cc(-c3ccccc3)n2n1)c1ccco1 the results were OX1R antag-1 80*, OX1R antag-2 -5, CHO parental Ca -19, GalR3 antagonist -4, GPR7 antag -14, OX1R HTRF confirm 46 and CHO-K1 HTRF cnt 7.
c1ccc(COc2cccc(-c3cc4nc(NCCc5ccncc5)ccn4n3)c2)cc1 was read as GalR3 antagonist -4.
For C[C@@H]1CCCCO[C@@H](CN(C)Cc2ccc(Cl)c(Cl)c2)[C@@H](C)CN([C@H](C)CO)C(=O)c2cc(NC(=O)CCC(F)(F)F)ccc2O1 the results were GalR3 antagonist -6.
`CCCc1cc(=O)n2[nH]c(C)nc2n1` gave OX1R antag-1 -1, OX1R antag-2 -1, CHO parental Ca 1, GalR3 antagonist -5 and GPR7 antag 1.
O=C(Nc1nnc(-c2ccccc2Cl)o1)c1ccco1 was read as OX1R antag-1 10, OX1R antag-2 -5, CHO parental Ca -1, GalR3 antagonist -5 and GPR7 antag -5.
For CN(C1CCCCC1)S(=O)(=O)c1cc2c3c(c1)CCN3C(=O)CC2 the results were OX1R antag-1 94*, OX1R antag-2 -23, CHO parental Ca 4, GalR3 antagonist -4, OX1R HTRF confirm 27 and CHO-K1 HTRF cnt -5.
Screening Cn1c(O)c(N=NC(=O)c2ccccc2O)c2ccccc21 returned OX1R antag-1 121*, OX1R antag-2 -13, CHO parental Ca -10, GalR3 antagonist -2, GPR7 antag -9, OX1R HTRF confirm 91* and CHO-K1 HTRF cnt 29*.
CN(CC(O)Cn1c2ccccc2c2ccccc21)S(C)(=O)=O (stereo not drawn) was read as OX1R antag-1 -5, OX1R antag-2 7, CHO parental Ca -3, GalR3 antagonist -7 and GPR7 antag 0.
For COc1ccc2nc(Nc3nc(C)c(C(C)=O)s3)sc2c1 the results were OX1R antag-1 81*, OX1R antag-2 4, CHO parental Ca -24, GalR3 antagonist -3, GPR7 antag -6, OX1R HTRF confirm 52 and CHO-K1 HTRF cnt 2.
`c1ccc(-c2nc3nc4ccccc4nc3n2Cc2ccco2)cc1` gave OX1R antag-1 107*, OX1R antag-2 -13, CHO parental Ca -20, GalR3 antagonist -6, GPR7 antag -15, OX1R HTRF confirm 33 and CHO-K1 HTRF cnt 18*.
For COc1ccccc1NC1=C(N2CCCCC2)C(=O)c2ccccc2C1=O the results were OX1R antag-1 79*, OX1R antag-2 7, CHO parental Ca -19, GPR7 antag 1, OX1R HTRF confirm 27 and CHO-K1 HTRF cnt 31*.
For COc1cc2c(c(OC3OC(CO)C(O)C(O)C3O)c1)C(=O)CC(c1ccc(O)cc1)O2 (stereo not drawn) the results were GalR3 antagonist 1.
For CN1CCc2cc3c(c4c2[C@H]1[C@H](O)c1ccccc1-4)OCO3 the results were OX1R antag-1 119*, OX1R antag-2 -17, CHO parental Ca -1, GalR3 antagonist -3, GPR7 antag -13, OX1R HTRF confirm 66* and CHO-K1 HTRF cnt 35*.
`COc1ccc(-n2c(-c3ccccc3)c[n+]3c2CCC3)cc1` gave OX1R antag-1 17, OX1R antag-2 9, CHO parental Ca -1, GalR3 antagonist -5 and GPR7 antag -4.
Screening CCOc1ccc(Oc2c(/C=N/NC(N)=O)c(C)nn2-c2ccccc2)cc1 returned OX1R antag-1 9, OX1R antag-2 -3, CHO parental Ca -13, GalR3 antagonist 7 and GPR7 antag -9.
N/C(=N\OC(=O)Nc1ccccc1)c1ncc([N+](=O)[O-])s1 was read as OX1R antag-1 127*, OX1R antag-2 -14, CHO parental Ca 1, GalR3 antagonist -1, GPR7 antag -9, OX1R HTRF confirm 51 and CHO-K1 HTRF cnt 79*.
COc1ccccc1N(CC(=O)N1CCN(Cc2ccccc2)CC1)S(=O)(=O)c1ccccc1 was read as GalR3 antagonist -3.
Screening CCCn1cnc2cc(NC(=O)c3ccco3)ccc21 returned OX1R antag-1 94*, OX1R antag-2 -17, CHO parental Ca -9, GalR3 antagonist -3, GPR7 antag -6, OX1R HTRF confirm 23 and CHO-K1 HTRF cnt -3.
Screening CC(C)C1C(=O)N(Cc2cn(Cc3ccco3)nn2)CCS(=O)(=O)N1Cc1ccc(-c2ccc(F)cc2)cc1 (stereo not drawn) returned GalR3 antagonist 2.
`C[C@@H]1CN([C@H](C)CO)S(=O)(=O)c2ccc(Br)cc2O[C@@H]1CN(C)C(=O)NC1CCCC1` gave GalR3 antagonist -6.
CCn1c(=O)cc(OCC(=O)Nc2ccc(OC)c(OC)c2)c2ccccc21 was read as OX1R antag-1 82*, OX1R antag-2 -11, CHO parental Ca -6, GalR3 antagonist -6, GPR7 antag -4, OX1R HTRF confirm 21 and CHO-K1 HTRF cnt 4.
For Clc1ccc(-c2nnc(SCc3nc4ccccc4[nH]3)o2)c(Cl)c1 the results were OX1R antag-1 28, OX1R antag-2 -5, CHO parental Ca -20, GalR3 antagonist -2 and GPR7 antag 2.
